This is an account of results in ChEMBL document CHEMBL1123157, “Thromboxane synthetase inhibitors and antihypertensive agents. 1. N-[(1H-imidazol-1-yl)alkyl]aryl amides and N-[(1H-1,2,4-triazol-1-yl)alkyl]aryl amides” (J Med Chem, 1986).

Assay [1] deals with Rattus norvegicus. The assay can be described thus: Antihypertensive activity in spontaneously hypertensive rats tested at 100 mg/kg po/day for 2 days. Set-up: dose 100 mg/kg. Type of assay: functional, organism-based. The method in brief: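 Male 16-week-old Okamoto SHR (mean arterial pressure about 170 mmHg), 1-3 rats per compound. Given by gavage in 2% preboiled starch (50 mg/mL), 100 mg/kg or less, with 0.9% NaCl load (25 mL/kg). Second dose without saline 24 h later. Mean arterial pressure measured 28 h after first dose. Active if ≤116 mmHg in one rat or mean ≤122 mmHg in two.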

The target of assay [2] is T1, Thromboxane-A synthase (Rattus norvegicus) (UniProt P49430).
T1 sequence (whole entry): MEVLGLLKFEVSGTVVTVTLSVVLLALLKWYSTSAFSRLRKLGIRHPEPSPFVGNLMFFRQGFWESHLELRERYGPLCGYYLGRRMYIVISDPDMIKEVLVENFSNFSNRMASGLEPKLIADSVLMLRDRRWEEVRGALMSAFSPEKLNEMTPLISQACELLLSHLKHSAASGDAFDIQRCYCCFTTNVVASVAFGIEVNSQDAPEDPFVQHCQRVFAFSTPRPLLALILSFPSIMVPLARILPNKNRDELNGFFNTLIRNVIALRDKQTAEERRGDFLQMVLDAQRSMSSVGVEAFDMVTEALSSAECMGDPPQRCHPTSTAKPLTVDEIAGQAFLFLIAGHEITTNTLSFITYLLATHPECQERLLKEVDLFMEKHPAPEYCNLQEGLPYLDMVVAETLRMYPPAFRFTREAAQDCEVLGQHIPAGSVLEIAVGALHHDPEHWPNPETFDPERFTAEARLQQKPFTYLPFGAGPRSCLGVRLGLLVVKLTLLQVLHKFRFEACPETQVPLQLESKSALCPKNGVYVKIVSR
The assay can be described thus: Inhibitory activity for thromboxane synthetase determined by TXB2 levels in platelets from spontaneously hypertensive rats. Also noted: concentration or dose not given beside the values. The following applies: concentration not given here. The method in brief: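 Washed SHR platelets in oxygenated Krebs phosphate buffer, pH 7.4, 4.5-6.0 × 10^4/μL, incubated with vehicle or drug for 10 min at 37 °C. Stopped with ice and citric acid. Supernatant TXB2 measured by RIA; TXB2 in boiled controls subtracted; % inhibition calculated. IC50 read graphically from % inhibition vs log concentration; single-point screen at 10^-4 M.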

Broadly, the inhibition is the relative decrease from the control value, in per cent.

Active and inactive are the calls of the source.

Take `O=C(NCCCCn1ccnc1)c1ccc(Cl)c(Cl)c1`: the result in assay [1] was inactive. Also, in assay [2], the inhibition amounted to 100%.

As for `CC(CNC(=O)c1ccc(Cl)cc1)Cn1ccnc1` (stereo not given), the outcome in assay [1] was inactive. The same compound had an inhibition in assay [2] of 100%.

Regarding `Cc1cn(CCCNC(=O)c2ccc(I)cc2)cn1`, the result in assay [1] was inactive. The same compound returned an inhibition in assay [2] of 99%.

For `CC(=O)Nc1ccc(C(=O)NCCCn2cncn2)cc1`, the outcome in assay [1] was inactive. In assay [2], this compound gave an inhibition of 75%.

Take `COc1cc(C(=O)NCCCn2cncn2)cc(OC)c1OC`: the outcome in assay [1] was inactive. This compound returned an inhibition in assay [2] of 64%.

As to `CN(C)c1ccc(C(=O)NCCCn2ccnc2)cc1`, the outcome in assay [1] was inactive. This compound came in with an inhibition in assay [2] of 93%.

`O=C(NCCCCn1cncn1)c1ccc(Br)cc1`: the outcome in assay [1] was inactive. The inhibition in assay [2] came out at 88%.

As for `COc1ccc(C(=O)NCCCn2cncn2)cc1`, the outcome in assay [1] was inactive. In assay [2], this compound came in with an inhibition of 70%.

As to `O=C(O)c1ccccc1C(=O)NCCCCn1ccnc1`, the outcome in assay [1] was inactive. The compound further returned an inhibition in assay [2] of 50%.

`O=C(NCCCCCn1ccnc1)c1ccc(Br)cc1`: the outcome in assay [1] was inactive. Further, the inhibition in assay [2] is 100%.

For the compound `CC(=O)Nc1ccc(C(=O)NCCCn2ccnc2)cc1`, the outcome in assay [1] was inactive. In assay [2], this compound displayed an inhibition of 99%.

As for `O=C(NC/C=C/Cn1ccnc1)c1ccc(C(F)(F)F)cc1` (stereo in doubt; 54), the outcome in assay [1] was inactive. This compound also yielded an inhibition in assay [2] of 95%.

As to `O=C(NCCCn1cncn1)c1ccccc1-c1ccccc1`, the outcome in assay [1] was inactive. Also, the inhibition in assay [2] is 65%.

On to `CC(CCNC(=O)c1ccc(Cl)cc1)n1ccnc1` (stereo not given), for which the outcome in assay [1] was inactive. In assay [2], this compound gave an inhibition of 96%.

On to `Cc1nccn1CCCNC(=O)c1ccc(Br)cc1`, for which, in assay [1], the outcome was inactive. The inhibition in assay [2] was found to be 66%.

Turning to `O=C(NCCCCn1cncn1)c1ccccc1-c1ccccc1`, the result in assay [1] was inactive. This compound also came in with an inhibition in assay [2] of 89%.

As to `O=C(NCCCCn1cncn1)c1ccc(Cl)c(Cl)c1`, in assay [1], the outcome was inactive. The compound further displayed an inhibition in assay [2] of 82%.

`O=C(NCCCn1ccnc1)c1ccc(-c2ccccc2)cc1`: the result in assay [1] was inactive. This compound registered an inhibition in assay [2] of 100%.

As to `O=C(NCCn1cncn1)c1ccc(Br)cc1`, the outcome in assay [1] was inactive. Further, the inhibition in assay [2] was determined as 0%.

As to `O=C(NCCCCn1cncn1)c1ccc(C(F)(F)F)cc1`, the result in assay [1] was inactive. In addition, the inhibition in assay [2] is 38%.

Regarding `O=C(NCCCn1ccnc1)c1ccc(F)cc1`, the outcome in assay [1] was inactive. In assay [2], the inhibition was determined as 87%.

With `O=C(NCCCCn1cncn1)c1cccc(Cl)c1`, the outcome in assay [1] was inactive. In assay [2], this compound displayed an inhibition of 87%.

Turning to `N#Cc1ccc(C(=O)NCCCn2ccnc2)cc1`, the result in assay [1] was inactive. In assay [2], this compound returned an inhibition of 91%.

As for `O=C(NCCCn1cncn1)c1ccc(Cl)cc1`, the result in assay [1] was inactive. Further, the inhibition in assay [2] was 16%.

Consider `O=C(NCCCn1ccnc1)c1ccc(Cl)c(Cl)c1`, for which the result in assay [1] was inactive. For the same compound, the inhibition in assay [2] came to 93%.

In the case of `O=C(NCCCn1ccnc1)c1ccccc1Cl`, in assay [1], the outcome was inactive. Moreover, the inhibition in assay [2] worked out at 100%.

Turning to `O=C(COc1ccc(Cl)cc1)NCCCn1cncn1`, the result in assay [1] was inactive. Also, in assay [2], the inhibition amounted to 56%.

Turning to `Cc1nccn1CCCNC(=O)c1ccc(Cl)c(Cl)c1`, the outcome in assay [1] was inactive. For the same compound, in assay [2], the inhibition worked out at 82%.

As to `CCc1nccn1CCCNC(=O)c1ccc(Cl)cc1`, in assay [1], the result was inactive. Further, the inhibition in assay [2] was found to be 32%.

`O=C(NCCCCCCCCn1ccnc1)c1ccc(Br)cc1` registered an inhibition in assay [2] of 100%.

As to `O=C(O)c1ccc(OCCn2ccnc2)cc1`, the inhibition in assay [2] came to 98%.
